# Laboratory results published in ChEMBL document CHEMBL4834471 (J Med Chem, 2021).
# The source made the active and inactive calls. The calls are words filed in the database; no cut-off is given here.
# Tests used:
# [1] = system: Monocyte; experiment: Cytotoxicity against human monocytes assessed as reduction in LDH release at 1 to 10 uM after 2 to 24 hrs by CytoTox96 nonradioactive assay; assay type: cell-based; conditions: dose lower 1 µM, time lower 2 hrs, dose upper 10 µM, time upper 24 hrs
# Summary of the method: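 Monocytes at 4 × 10^5/mL in monocyte medium treated 2 or 24 h at 37 °C, 5% CO2, with 0.1% DMSO vehicle. LDH release measured by CytoTox 96 kit, with Triton X-100 (0.8%) defining maximum release.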
# [2] = system: Keratinocyte; experiment: Antiinflammatory activity in cytokine cocktail-induced reconstructed human epidermis model assessed as effect on TSLP expression at 5 to 25 uM after 4 days by ELISA; assay type: functional, cell-based; conditions: dose 5-25 µM, time 4.0 day
compound,measurement,setting,value
C/C(=C\CC/C(C)=C/CC[C@]1(C)CCc2c(C)c(O)c(C)c(C)c2O1)CCC=C(CO)CO,Activity,[1],Toxic
same,Activity,[2],inactive
